Data as given in ChEMBL document CHEMBL4270484, “Synthesis and Characterization of a Phosphate Prodrug of Isoliquiritigenin” (J Nat Prod, 2017).
In brackets after ≈: the same amount, converted by molar mass.

Columns and labels:
[1] = Solubility in pH 7.4 PBS sonicated for 5 mins followed by incubation at room temperature for 30 mins; type: physicochemical
In short: (§1)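 Solid suspended in PBS pH 7.4 at the stated amount and volume, sonicated 5 min, held 30 min at room temperature, then diluted 1:1 stepwise until a clear solution. Solubility judged by visual inspection as partial or soluble.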

[2] = Stability of the compound in amophous solid form at ambient temperature incubated for 16 days; type: physicochemical; conditions: 384 h
[3] = Solubility in pH 7.4 PBS at 3.83 mg in 100 ul solution sonicated for 5 mins followed by incubation at room temperature for 30 mins; type: physicochemical; in short: as §1
[4] = Drug metabolism in C57BL/6 mouse lung extracts assessed as half life for isoliquiritigenin formation by UPLC analysis; type: ADME, tissue-based
In short: (§2)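 Mouse plasma (cardiac puncture, heparin, spun 2000g 10 min 4 °C) or lung homogenate in 0.9% saline (spun 400g 5 min), n = 3 mice, stored −80 °C. 27 μL matrix plus 5 μL of 1 mM prodrug in PBS pH 7.4, 37 °C; lung 5–20 min, plasma 40–240 min. Stopped with CH3CN, centrifuged, UPLC at 360 nm with Fmoc-glycine reference; remaining fraction from prodrug/parent AUC ratio.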

[5] = Solubility in pH 7.4 PBS at 3.83 mg in 200 ul solution sonicated for 5 mins followed by incubation at room temperature for 30 mins; type: physicochemical; in short: as §1
[6] = Stability in pH 7.4 PBS buffer at 37 degC incubated for 24 hrs by UPLC analysis; type: physicochemical; conditions: pH 7.4, 24 h
Mus musculus [7] = test: Reduction in IL6 gene expression in lungs of C57BL/6 mouse infected with Influenza A virus (A/Puerto Rico/8/1934(H1N1)) at 10 mg/kg, ip starting on the same day as infection and continued daily until day 3 postinfection by real-time PCR analysis; type: functional; parameters: scale not given: the % may be the effect or the level left
In short: (§3)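 Female C57BL/6 mice, 6–8 weeks old, infected intranasally with PR8 and given 10 mg/kg in saline by ip injection. On day 3 p.i., lungs were homogenized in Ribozol. 500 ng RNA was reverse-transcribed and run in SYBR green qPCR. Fold change versus uninfected mice was calculated by 2ΔΔCt with 18S normalization. Means ± SD from three experiments, 3–4 mice per group.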

[8] = Stability of the compound in pH 7.4 phosphate buffer solution at 4 degC incubated for 16 days; type: physicochemical
Mus musculus [9] = test: Reduction in CCL4 gene expression in lungs of C57BL/6 mouse infected with Influenza A virus (A/Puerto Rico/8/1934(H1N1)) at 10 mg/kg, ip starting on the same day as infection and continued daily until day 3 postinfection by real-time PCR analysis; type: functional; parameters: scale not given: the % may be the effect or the level left; in short: as §3
[10] = Stability of the compound in amophous solid form at -20 degC incubated for 16 days; type: physicochemical
[11] = Stability of the compound in pH 7.4 phosphate buffer solution at -20 degC incubated for 16 days; type: physicochemical
[12] = Drug metabolism in C57BL/6 mouse plasma assessed as half life for isoliquiritigenin formation by UPLC analysis; type: ADME, cell-free; in short: as §2
[13] = Solubility in pH 7.4 PBS at 3.83 mg in 400 ul solution sonicated for 5 mins followed by incubation at room temperature for 30 mins; type: physicochemical; in short: as §1
[14] = Solubility in pH 7.4 PBS at 0.5 mg in 8 ul solution sonicated for 5 mins followed by incubation at room temperature for 30 mins; type: physicochemical; in short: as §1
[15] = Solubility in pH 7.4 PBS at 0.5 mg in 4 ul solution sonicated for 5 mins followed by incubation at room temperature for 30 mins; type: physicochemical; in short: as §1
[16] = Solubility in pH 7.4 PBS at 0.5 mg in 16 ul solution sonicated for 5 mins followed by incubation at room temperature for 30 mins; type: physicochemical; in short: as §1
[17] = Solubility in pH 7.4 PBS at 0.5 mg in 64 ul solution sonicated for 5 mins followed by incubation at room temperature for 30 mins; type: physicochemical; in short: as §1
[18] = Solubility in pH 7.4 PBS at 0.5 mg in 128 ul solution sonicated for 5 mins followed by incubation at room temperature for 30 mins; type: physicochemical; in short: as §1
[19] = Solubility in pH 7.4 PBS at 0.5 mg in 2 ul solution sonicated for 5 mins followed by incubation at room temperature for 30 mins; type: physicochemical; in short: as §1
[20] = Solubility in pH 7.4 PBS at 0.5 mg in 32 ul solution sonicated for 5 mins followed by incubation at room temperature for 30 mins; type: physicochemical; in short: as §1
Influenza A virus = test: Antiviral activity against Influenza A virus (A/Puerto Rico/8/1934(H1N1)) infected in MDCK cells infected with supernatants from virus-infected human Calu3 cells treated with compound for 2 days assessed as reduction in viral replication by crystal violet staining based viral plaque assay; type: functional, organism-based; conditions: 48 h
[21] = phosphate buffer solution, pH 7.4, read-out: Stability

N.O=C(/C=C/c1ccc(OCOP(=O)(O)O)cc1)c1ccc(O)cc1O
solubility at 0.5 h [1]: 25 mM | Stability [2]: 2 weeks | solubility at 0.5 h [3]: 100 mM | t1/2 [4]: 10.8 min | solubility at 0.5 h [5]: 50 mM | Stability [6]: Stable | Activity (Mus musculus [7]): 80% | Stability ([8]; buffer, pH 7.4, 384 h): Stable | Activity (Mus musculus [9]): 62.5% | Stability ([10]; 384 h): 6 months | Stability ([11]; buffer, pH 7.4, 384 h): Stable | t1/2 [12]: 100 min | solubility at 0.5 h [13]: 25 mM

O=C(/C=C/c1ccc(OCOP(=O)(O)O)cc1)c1ccc(O)cc1O
remaining at 384 h [8, 21]: 60% | remaining at 384 h ([10]; amorphous solid form, read-out: Stability): 80% | remaining at 384 h [11, 21]: 80%

O=C(/C=C/c1ccc(O)cc1)c1ccc(O)cc1O [ISOLIQUIRITIGENIN]
solubility at 0.5 h [1]: 0.0153 mM (≈ 0.00392 mg/mL) | solubility at 0.5 h [14]: 250 mM (≈ 64.1 mg/mL) | solubility at 0.5 h [15]: 500 mM (≈ 128 mg/mL) | Stability [4]: Stable | solubility at 0.5 h [16]: 125 mM (≈ 32 mg/mL) | solubility at 0.5 h [17]: 31.2 mM (≈ 8 mg/mL) | Stability [6]: Stable | solubility at 0.5 h [18]: 15.3 mM (≈ 3.92 mg/mL) | solubility at 0.5 h [19]: 1000 mM (≈ 256 mg/mL) | solubility at 0.5 h [20]: 62.5 mM (≈ 16 mg/mL) | EC50 (Influenza A virus): 24.7 µM
